This note sets out measurements from ChEMBL document CHEMBL3272064, “Mode of action and quantitative structure-activity correlations of tuberculostatic drugs of the isonicotinic acid hydrazide type” (J Med Chem, 1976).

Values after ≈ are worked out from the molar mass of the structure shown.

Series [1] can be described thus: Dissociation constant, pKa of the compound.
Series [2] has as its system Mycobacterium tuberculosis. Kind of series: Antibacterial activity against Mycobacterium tuberculosis H37Rv assessed as growth inhibition by two-fold serial dilution method. It is filed as functional. The conditions noted are these: for MIC: Mycobacterium tuberculosis, H37Rv.
The nature of series [3]: Retardation factor, Rm of the compound in acetone-water-silica gel layer. It is filed as physicochemical. The conditions noted are these: buffer. An outline of the steps: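 Reversed-phase partition chromatography. The mobile phase was acetone–water; the stationary phase was a silica gel layer impregnated with a paraffin solution in n-hexane.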
Series [4] in a line: Dissociation constant, pKa of the compound at 25 degC by spectrophotometric analysis. Format: physicochemical. An outline of the steps: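 Determined spectrophotometrically at 25 °C (±1). For the approximate value of the nitro-substituted pyridine, the Hammett acidity function (H0) was used.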
The test system of series [5] is Mycobacterium tuberculosis. Description: Antibacterial activity against Mycobacterium tuberculosis assessed as growth inhibition at pH 7. It is filed as functional.
In series [6] the test system is Mycobacterium tuberculosis. Description: Antibacterial activity against Mycobacterium tuberculosis using acidic culture media at pH 5.9 assessed as growth inhibition. It is filed as functional.
Series [7] deals with Mycobacterium tuberculosis. Description: Antibacterial activity against Mycobacterium tuberculosis assessed as growth inhibition. Format: functional. An outline of the steps: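 Liquid-culture serial dilution against M. tuberculosis H37Rv, with √2 dilution steps. The test medium had 0.7% protein content. MIC (μM) was taken as the average of at least two determinations. Isoniazid served as the standard in every experiment. Activity was expressed as 1/MIC.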

In series [8] the test system is Mycobacterium tuberculosis. Description: microbe, parasite or virus in culture.
A short description of series [9]: 1-octanol-phosphate buffer partition coefficient, log P of the compound at pH 7.4. Format: physicochemical.
Series [10] deals with Mycobacterium tuberculosis. Kind of series: Antibacterial activity against Mycobacterium tuberculosis assessed as growth inhibition in presence of 16 uM nicotinic acid hydrazide. Format: functional.

The term pKa denotes the negative logarithm of the acid dissociation constant. Low readings indicate a stronger acid or weaker base, high ones a weaker acid or stronger base. In [1], `CCCc1ccccn1` showed a pKa of 5.97.

`NNC(=O)c1ccnc(Cc2ccccc2)c1`: the “log(1/MIC)” value in series [2] is on record as -1.585. In series [3], this compound came in with a Rm of 1.365.

Take `CCc1cc(C(=O)NN)ccn1`: the “log(1/MIC)” value in series [2] is recorded as -1.324. The compound also showed a Rm in series [3] of 0.862.

Take `Cc1cc(C(=O)NN)ccn1`: the “log(1/MIC)” value in series [2] is listed as -0.716. In [3], this compound returned a Rm of 0.697.

Compound `C=Cc1ccccn1` registered a pKa in series [1] of 4.98.

`CC(=O)NCc1ccccn1` registered a pKa in series [4] of 4.23.

Take `NNC(=O)c1ccnc(-c2ccccc2)c1`: the “log(1/MIC)” value in series [2] is listed as -1.699. Besides, the Rm in series [3] stood at 1.643.

`CCOc1ccccn1` registered a pKa in [4] of 3.47.

On to `CC(=O)Nc1cc(C(=O)NN)ccn1`, for which, in series [2], the “log(1/MIC)” value is -3.332. Further, the Rm in series [3] was 0.266.

In the case of `COc1ccccn1`, the pKa in series [1] is 3.06.

Take `O=C(O)c1ccncc1` [ISONICOTINIC ACID]: the pKa in series [1] was determined as 4.84. Besides, the MIC in series [5] was above 4 mM; in series [6], 128 µM (≈ 15.8 µg/mL).

Regarding `CCc1ccccn1`, the pKa in series [1] stood at 5.97.

For the compound `CCN(CC)c1cc(C(=O)NN)ccn1`, the “log(1/MIC)” value in [2] was -2.856. The compound further displayed a Rm in [3] of 1.383.

Consider `CC(C)Cc1cc(C(=O)NN)ccn1`, for which, in [2], the “log(1/MIC)” value is on record as -2.653 and the MIC is 450 µM (≈ 87 µg/mL). In series [3], this compound displayed a Rm of 1.366.

For `NNC(=O)c1cccnc1` [NICOTINIC ACID HYDRAZIDE], in series [7], the MIC is 1900 µM (≈ 261 µg/mL).

Turning to `NNC(=O)c1ccnc(Br)c1`, in series [2], the “log(1/MIC)” value is -2.79 and the MIC is 616 µM (≈ 133 µg/mL). Besides, in series [3], the Rm was determined as 0.866.

Consider `NNC(=O)c1ccnc(F)c1`, for which, in series [2], the “log(1/MIC)” value is -2.415 and the MIC was 260 µM (≈ 40.3 µg/mL). For the same compound, the Rm in series [3] was 0.42.

By logD is commonly meant lipophilicity at a set pH, counting ionised and neutral species. Consider `NNC(=O)c1ccncc1` [ISONIAZID], for which the MIC stood at 1 µM (≈ 0.137 µg/mL) in [7], 1.1 µM (≈ 0.151 µg/mL) in [2], 0.5 µM (≈ 0.0686 µg/mL) in series [8] and 1900 µM in series [10]. Also, the “log(1/MIC)” value in [2] is listed as -0.041. Besides, the Rm in [3] was 0.372. Besides, the pH-dependent lipophilicity (logD) in [9] was -1.14.

Consider `NNC(=O)c1ccnc(N)c1`, for which the “log(1/MIC)” value in series [2] is given as -1.161. In series [3], this compound returned a Rm of 0.32.

As for `NNC(=O)c1ccnc(I)c1`, the “log(1/MIC)” value in series [2] was -2.404. For the same compound, in [3], the Rm is 0.931.

Take `CC(=O)NCc1cc(C(=O)NN)ccn1`: the “log(1/MIC)” value in series [2] is listed as -2.386. In addition, the Rm in series [3] is 0.34.

Compound `CC(=O)Nc1ccccn1` had a pKa in series [1] of 4.09.

As to `COc1cc(C(=O)NN)ccn1`, in [2], the “log(1/MIC)” value is listed as -2.185. The compound also returned a Rm in [3] of 0.783.

In the case of `CCOc1cc(C(=O)NN)ccn1`, the “log(1/MIC)” value in series [2] is given as -2.655. The Rm in series [3] was found to be 0.954.

Compound `c1ccc(Cc2ccccn2)cc1` yielded a pKa in series [1] of 5.13.

For the compound `Brc1ccccn1`, the pKa in series [1] was found to be 0.9.

As to `C=Cc1cc(C(=O)NN)ccn1`, the “log(1/MIC)” value in series [2] is reported as -1.544. The same compound gave a Rm in [3] of 1.02.

Regarding `NNC(=O)c1ccnc([N+](=O)[O-])c1`, in series [2], the “log(1/MIC)” value is -2.569. Moreover, in [3], the Rm is 0.577.

In turn, `Nc1ccccn1` [2-AMINOPYRIDINE] gave a pKa in series [1] of 6.71.

As to `CCN(CC)c1ccccn1`, in series [4], the pKa worked out at 7.32.

In [1], `Fc1ccccn1` registered a pKa of 0.44.

On to `CCCc1cc(C(=O)NN)ccn1`, for which the “log(1/MIC)” value in [2] is recorded as -1.742. The same compound had a Rm in series [3] of 1.168.

Regarding `NNC(=O)c1ccnc(Cl)c1`, the “log(1/MIC)” value in [2] is on record as -2.593. Besides, the Rm in series [3] worked out at 0.63.
